# From the RNAGym collection of RNA variant scans (doi:10.1126/science.aae0568)
# Fewer inactive variants are shown than the library holds.
# B1: tRNA (parent)
# chain: GUUCCGUUGGCGUAAUGGUAACGCGUCUCCCUCCUAAGGAGAAGACUGCGGGUUCGAGUCCCGUACGGAACG
# Variants of: B1
# Assay: yeast fitness relative to wild type (ratio to wild type); higher = fitter; tRNA-Arg(CCU), competitive growth, 37 C, YPD
# How it was run: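 Variants of the tRNA-Arg(CCU) gene were chemically synthesised with a 3% per-site mutation rate across 69 sites and placed at the native genomic locus in Saccharomyces cerevisiae. Six parallel replicates of the pooled strains were competed in YPD at 37°C for 24 hours, and gene amplicons from the start and end populations were read by 100-nucleotide paired-end sequencing. Darwinian fitness relative to wild type was derived from changes in genotype frequencies. Genotypes required ≥ 100 starting reads, and estimates < 0.5 were set to 0.5.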
row,Variant,yeast fitness
1,G12C A14G C22U U54C C61U,≤ 0.5
2,G12A G52C C55U A65U,≤ 0.5
3,G12A G25A G68C,0.645
4,G12A G25C,0.961
5,G12A C31A G38C A65G,≤ 0.5
6,G12A C22U A57U,≤ 0.5
7,G12A U26A C31U G48A,0.711
8,G12C A15G C29U A42U U47C C62U,≤ 0.5
9,C11U U28A C62G,≤ 0.5
10,G12A U16A,0.974
11,C11U U28C G44C,0.557
12,G12A G18C C29U,0.599
13,G12A C24U C49G G56C G58A,≤ 0.5
14,G12A A40U A45G C60A,≤ 0.5
15,G12A G41A G51C,≤ 0.5
16,G12A C55A,0.6
17,G12A C55G,0.639
18,G12A U54A,0.679
19,G12A U54C,0.797
20,G12A C33U G39C C66G,≤ 0.5
21,G12C A36C G50A,≤ 0.5
22,G12A C24G U35A A36G A40C G67A,≤ 0.5
23,G12A A14C A20C A42G G44A,≤ 0.5
24,G12A A15C C62G A65C,≤ 0.5

row,Variant,yeast fitness
1,G12A U47A G63A A69U,0.554
2,G12A A21G A40U G67U,≤ 0.5
3,G12A U28A A40U,0.647
4,G12A C46G A70G,0.703
5,G12A A20G A21G C22G,≤ 0.5
6,G12A A20C U28C,0.664
7,G12A G44C A65G,0.649
8,G12A U16G C49U G63A,0.705
9,G12A C33U C46A C55G,≤ 0.5
10,C11U U35C A36U C46U G51A,≤ 0.5
11,G12A C22A C24A,≤ 0.5
12,G12A A43U A45C,≤ 0.5
13,G12A U13A G41C A45C C66U,≤ 0.5
14,C11U U53A C62A,≤ 0.5
15,G12A C22G,1
16,G12A U13G U19C A21G C49U G52A U59G,0.525
17,G12A G58C G63A,0.615
18,G12A A20G,0.923
19,G12A A20C,0.875
20,G12A U13C C33U C34U A42C G50A,≤ 0.5
21,C11U U64G,0.739
22,G12A C30A C31G U54G,≤ 0.5
23,G12A A20C C29A,≤ 0.5
24,G12A G25A U32C,0.749

row,Variant,yeast fitness
1,G12A A15C C62U C66G,≤ 0.5
2,C11U U26G U32A A43C U53C A70U,≤ 0.5
3,G12A A14G A15G C27U G38A G68C,≤ 0.5
4,G12A A15C C46G G58C C61A,≤ 0.5
5,G12A G51C C62A,≤ 0.5
6,C11U U26C U47A G50A,≤ 0.5
7,G12A A14C C31G A65C,≤ 0.5
8,G12A A21G A40U,0.564
9,G12A U32C A43C A65U,≤ 0.5
10,C11U U32C C33U C62U A65G,≤ 0.5
11,G12A C24U G25A C30U C46A,0.571
12,G12A U16C C55G A65C,≤ 0.5
13,G12A A43G G48C,0.568
14,G12A A15U G17A,≤ 0.5
15,G12A G63C,0.704
16,G12A G41A C60G A65G,0.559
17,G12A U19C A21U A45U G50A G68C A69U,≤ 0.5
18,G12A A15U C24U G44C G52C A69U,≤ 0.5
19,G12A A40C G58C U59C G63A,≤ 0.5
20,G12A U16A G39C U54C C55U,≤ 0.5
21,G12A C22G A43G C55A,≤ 0.5
22,G12A G17C G58A A70G,≤ 0.5
23,G12C A37G G38A A45U,0.506
24,G12A C49U G58A,0.7

row,Variant,yeast fitness
1,G12A C49A U54A,≤ 0.5
2,G12A U47G U53A C60A,≤ 0.5
3,G12A A20G A21U A40G,≤ 0.5
4,G12A C27G U32G C60A,≤ 0.5
5,C11U U35C A70G,0.641
6,G12A U35C C66U,0.614
7,G12C A14G G25A G41C C61U G67A,0.573
8,C11U U28C G44C U64C,≤ 0.5
9,G12A C29A A65U,≤ 0.5
10,G12A A14U A21U U32G A37G A45G C55A,≤ 0.5
11,G12A U13G,0.869
12,G12A A37U A42C,0.559
13,G12A G38A G48A,≤ 0.5
14,G12A A15U C24U G44C G52C,≤ 0.5
15,G12A C33U A36C,0.563
16,G12A C46A,1.05
17,G12A C27U U32A,0.702
18,G12C A37C A40U C46U G63A,≤ 0.5
19,G12A C61A G67A,≤ 0.5
20,C11U U54C A57G,0.553
21,G12A C29U U35A G44C C61A,≤ 0.5
22,G12A C24A A36U,0.666
23,G12A C46U C62U,0.732
24,G12A C27U A37C A45G,≤ 0.5

row,Variant,yeast fitness
1,G12A C31U C61U A70G,0.541
2,G12A U35A A45C,0.528
3,G12A A43U A45C G50C C60U,≤ 0.5
4,G12A A15G G48C A57U,≤ 0.5
5,G12A A42U,0.856
6,G12A A42C,0.89
7,C11U U26A C60A,≤ 0.5
8,G12A C29A A45U,0.531
9,G12C A20U C22A,0.927
10,G12A A14G,0.958
11,G12C A20C C27G A45G C66A,≤ 0.5
12,G12A C24G A40C A43C C46U C49U G68C A69U,≤ 0.5
13,C11U U32G C62A,0.618
14,G12A U26A C46U,0.543
15,G12A A15C G58C,≤ 0.5
16,G12C A15U C24A U54A C62U A65G G68A,≤ 0.5
17,G12C A21U C34U A42U U64A G68U,≤ 0.5
18,G12C A37C A40U C46U,0.59
19,G12A U28G U35C,≤ 0.5
20,C11U U26C U47A,0.555
21,C11U U26C U47C,0.799
22,G12A U16C C27A U54A,≤ 0.5
23,G12A U35A G58A G68A,0.561
24,C11U U28C A45U,0.742

row,Variant,yeast fitness
1,G12A U64C,0.921
2,G12A G51A,0.883
3,G12A G51C,0.662
4,G12C A37G G38A A45U A70G,0.567
5,G12A C33G A36C A37G G44A,≤ 0.5
6,G12C A20C C31G C66A,≤ 0.5
7,G12A C34A G51U G58A G63U,≤ 0.5
8,G12A C27U A36C A42U C46U,≤ 0.5
9,G12A C24U G41A,0.544
10,G12A C55A A65C,≤ 0.5
11,G12C A20C A43C,≤ 0.5
12,G12C A20C A43U,0.632
13,C11U U28A A69C,0.58
14,G12A U32A A40U G41C C46A G52A,≤ 0.5
15,G12A C24G C62G,≤ 0.5
16,G12C A20C U47A A70G,0.755
17,G12A A21G C34U C62A A69U,≤ 0.5
18,G12A C24A A36C C61U G67U,0.615
19,C11U U28C C29G C60A,≤ 0.5
20,G12A A15G C24A A36U C61U G67U,0.761
21,G12A C60A G67A,0.68
22,G12A U13A A14G A21G C33U,≤ 0.5
23,G12A C24A U26G A43C C62G G63A C66G A69G,≤ 0.5
24,G12A G17C,0.661

row,Variant,yeast fitness
1,G12A G38A U54C,≤ 0.5
2,G12A A42G C66G G67C,≤ 0.5
3,C11U U35C U64A,≤ 0.5
4,G12A A20G A45U C49G A57U,≤ 0.5
5,G12A G51A C61A,≤ 0.5
6,G12A A21G C46G G51A A69U,≤ 0.5
7,G12A A21G G44A C46U A69C,0.507
8,G12A U19A G41A A42G G58U G63C,≤ 0.5
9,G12A C24A U64C,0.682
10,G12A C31U U53A U54G G58C C62U,0.635
11,G12C A20C G50A C60U,0.56
12,G12A C30U U32G A36U G39C G50C,≤ 0.5
13,G12A A43U A45C U54C G67C,0.525
14,G12A U16C C27A A70C,≤ 0.5
15,G12A U32C A40C G51A,≤ 0.5
16,G12A A14U C66A A70G,≤ 0.5
17,G12A A42C G50C,≤ 0.5
18,C11U U26G C30A A43C U53C C66U A70C,≤ 0.5
19,G12A G17C C46U,≤ 0.5
20,G12A A21G C46G G51A G67C,≤ 0.5
21,G12A C29A C60U,≤ 0.5
22,G12A C49A G68A,≤ 0.5
23,G12A C33A G51C,≤ 0.5
